Activity calls are given as the source filed them. No cut-off for these calls is given here.
Tests used:
MCF7 = assay: Antiproliferative activity against human MCF7 cells after 24 hrs by SRB assay; format: functional, cell-based; conditions: MCF7, 24 h
Outline: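 MCF-7 cells are grown for 24 h with or without drug, then for a further 48 h. Total cell protein is measured by sulforhodamine B staining, and the IC₅₀ is derived from it.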

[1] = Inhibition of tubulin polymerization by turbidimetry
Outline: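 Tubulin at 10 µM (1.0 mg/mL). Polymerization followed turbidimetrically at 350 nm in temperature-controlled spectrophotometers.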

[2] = Displacement of [3H]colchicine from tubulin at 50 uM by turbidimetry; conditions: in the assay text read “by DEAE-cellulose filter method” for “by turbidimetry”
Outline: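 Binding of [³H]colchicine to tubulin (1.0 µM, 0.1 mg/mL) is measured by the DEAE-cellulose filter method. The radioligand is at 5.0 µM and test agents at 5 or 50 µM. Each is run in triplicate.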

[3] = Inhibition of tubulin in rat A10 cells assessed as induction of cellular microtubule disassembly after 18 hrs by indirect immunofluorescence technique; format: cell-based; conditions: A10, 18 h
Outline: (§1)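 A-10 cells plated on glass coverslips and treated with compound at varying concentrations for 18 h. After fixation, microtubules immunostained with a β-tubulin antibody (indirect immunofluorescence) and nuclei stained with DAPI. Read by fluorescence microscopy. Percentage of cellular microtubule loss estimated visually across the concentration range.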

A10 = assay: Inhibition of tubulin in rat A10 cells assessed as disappearance of microtubule network at 20 uM after 18 hrs by fluorescence microscopy; format: cell-based; outline: as §1
[4] = Displacement of [3H]colchicine from tubulin at 5 uM by DEAE-cellulose filter method

SMILES | IC50 (MCF7) | IC50 [1] | inhibition [2] | EC50 [3] | Activity (A10) | inhibition [4]
COc1ccc(/C=C/C(=O)c2cc(OC)c(OC)c(OC)c2)cc1O | 110 nM | 2600 nM | 101% | 980 nM | Active | 88%
COc1ccc(/C=C\c2cc(OC)c(OC)c(OC)c2)cc1O [COMBRETASTATIN A4] | 32 nM | – | – | < 25 nM | – | –

From ChEMBL document CHEMBL1157725 (Bioorg Med Chem, 2010)
